Data taken from ChEMBL document CHEMBL4049453, “Discovery of Mixed Pharmacology Melanocortin-3 Agonists and Melanocortin-4 Receptor Tetrapeptide Antagonist Compounds (TACOs) Based on the Sequence Ac-Xaa1-Arg-(pI)DPhe-Xaa4-NH2” (J Med Chem, 2017).
The source made the active and inactive calls. No cut-off for these calls is given here. Non-standard residues stand in square brackets, D forms with d. Residues, ends and D or L forms follow the SMILES beside them. Bip = N[C@@H](Cc1ccc(-c2ccccc2)cc1)C(=O)O; dPhe(4-I) = N[C@H](Cc1ccc(I)cc1)C(=O)O; 2Nal = N[C@@H](Cc1ccc2ccccc2c1)C(=O)O; d2Nal = N[C@H](Cc1ccc2ccccc2c1)C(=O)O; Bta = N[C@@H](Cc1csc2ccccc12)C(=O)O

Columns and labels:
[1] = biological target: T1, Melanocortin receptor 4 (Mus musculus, UniProt P56450); experiment: Agonist activity at mouse MC4R expressed in HEK293 cells assessed as induction of cAMP accumulation up to 100 uM after 2 hrs by alpha screen assay relative to NDP-MSH; assay type: cell-based; conditions: read-out: Activity
[2] = biological target: Melanocortin receptor 4 (Mus musculus) (UniProt P56450); experiment: Antagonist activity at mouse MC4R expressed in HEK293 cells assessed as inhibition of NDP-MSH induced-cAMP accumulation up to 10 uM after 2 hrs by alpha screen assay; assay type: functional, cell-based
Outline: (§1)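 mouse MC3R or MC4R in stably transfected HEK293 cells, AlphaScreen cAMP assay (IBMX stimulation buffer, 2 h RT incubation, then 2 h with donor-bead lysis mix). […] Run in triplicate.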

[3] = biological target: Melanocortin receptor 3 (Mus musculus) (UniProt P33033); experiment: Antagonist activity at mouse MC3R expressed in HEK293 cells assessed as inhibition of NDP-MSH induced-cAMP accumulation up to 10 uM after 2 hrs by alpha screen assay; assay type: functional, cell-based; outline: as §1
[4] = biological target: Melanocyte-stimulating hormone receptor (Mus musculus) (UniProt Q01727); experiment: Agonist activity at mouse MC1R expressed in HEK293 cells assessed as induction of cAMP accumulation up to 100 uM after 2 hrs by alpha screen assay relative to NDP-MSH; assay type: functional, cell-based
Outline: (§2)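 HEK293 stably expressing mouse MC1R/MC3R/MC4R/MC5R (pCDNA3). Cells in stimulation buffer (HBSS, 0.5 mM IBMX, 5 mM HEPES, 0.1% BSA, pH 7.4) at 1000 cells/μL with anti-cAMP acceptor beads. Ligand given 10−4 to 10−10 M (or 10−6 to 10−12 M) for 2 h at RT in the dark, then donor beads/biotin-cAMP lysis mix for 2 h. AlphaScreen cAMP read-out, normalized to 10−6 M NDP-MSH as 100%.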

[5] = biological target: Melanocortin receptor 3 (Mus musculus) (UniProt P33033); experiment: Agonist activity at mouse MC3R expressed in HEK293 cells assessed as induction of cAMP accumulation up to 100 uM after 2 hrs by alpha screen assay relative to NDP-MSH; assay type: functional, cell-based; outline: as §2
[6] = biological target: Melanocortin receptor 5 (Mus musculus) (UniProt P41149); experiment: Agonist activity at mouse MC5R expressed in HEK293 cells assessed as induction of cAMP accumulation up to 100 uM after 2 hrs by alpha screen assay relative to NDP-MSH; assay type: functional, cell-based; outline: as §2
[7] = biological target: T1, Melanocortin receptor 4; experiment: Agonist activity at mouse MC4R expressed in HEK293 cells assessed as induction of cAMP accumulation at 100 uM after 2 hrs by alpha screen assay relative to NDP-MSH; assay type: cell-based; outline: as §2
[8] = biological target: Melanocortin receptor 3 (Mus musculus) (UniProt P33033); experiment: Agonist activity at mouse MC3R expressed in HEK293 cells assessed as induction of cAMP accumulation at 100 uM after 2 hrs by alpha screen assay relative to NDP-MSH; assay type: functional, cell-based; outline: as §2
[9] = biological target: Melanocortin receptor 5 (Mus musculus) (UniProt P41149); experiment: Agonist activity at mouse MC5R expressed in HEK293 cells assessed as induction of cAMP accumulation at 100 uM after 2 hrs by alpha screen assay relative to NDP-MSH; assay type: functional, cell-based; outline: as §2
[10] = biological target: Melanocyte-stimulating hormone receptor (Mus musculus) (UniProt Q01727); experiment: Agonist activity at mouse MC1R expressed in HEK293 cells assessed as induction of cAMP accumulation at 100 uM after 2 hrs by alpha screen assay relative to NDP-MSH; assay type: functional, cell-based; outline: as §2
[11] = biological target: T2, Melanocortin receptor 4 (Homo sapiens, UniProt P32245); experiment: Agonist activity at human MC4R expressed in CHO cells assessed as induction of cAMP activation after 45 mins relative to alpha MSH; assay type: cell-based; conditions: 0.75 h
[12] = biological target: T2, Melanocortin receptor 4; experiment: Antagonist activity at human MC4R expressed in CHO cells assessed as inhibition of aplha MSH-induced cAMP activation after 45 mins; assay type: functional, cell-based
[13] = biological target: Melanocortin receptor 3 (Homo sapiens) (UniProt P41968); experiment: Binding affinity to human MC3R expressed in CHO cells assessed by radioligand displacement
[14] = biological target: T2, Melanocortin receptor 4; experiment: Agonist activity at human MC4R expressed in CHO cells assessed as induction of cAMP activation after 45 mins; assay type: cell-based; conditions: 0.75 h
[15] = biological target: T1, Melanocortin receptor 4; experiment: Agonist activity at mouse MC4R expressed in HEK293 cells assessed as induction of cAMP accumulation after 2 hrs by alpha screen assay; assay type: cell-based

Chain of Melanocyte-stimulating hormone receptor (Mus musculus) (Q01727 whole entry, looked up): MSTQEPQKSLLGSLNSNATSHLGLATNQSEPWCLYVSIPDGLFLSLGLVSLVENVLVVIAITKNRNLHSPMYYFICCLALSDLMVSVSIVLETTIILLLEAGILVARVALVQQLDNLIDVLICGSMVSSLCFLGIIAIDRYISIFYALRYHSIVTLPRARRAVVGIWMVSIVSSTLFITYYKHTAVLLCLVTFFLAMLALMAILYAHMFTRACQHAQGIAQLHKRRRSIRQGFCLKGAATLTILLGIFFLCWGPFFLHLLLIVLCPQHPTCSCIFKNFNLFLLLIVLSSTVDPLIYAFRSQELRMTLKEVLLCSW
T1 sequence (P56450 whole entry): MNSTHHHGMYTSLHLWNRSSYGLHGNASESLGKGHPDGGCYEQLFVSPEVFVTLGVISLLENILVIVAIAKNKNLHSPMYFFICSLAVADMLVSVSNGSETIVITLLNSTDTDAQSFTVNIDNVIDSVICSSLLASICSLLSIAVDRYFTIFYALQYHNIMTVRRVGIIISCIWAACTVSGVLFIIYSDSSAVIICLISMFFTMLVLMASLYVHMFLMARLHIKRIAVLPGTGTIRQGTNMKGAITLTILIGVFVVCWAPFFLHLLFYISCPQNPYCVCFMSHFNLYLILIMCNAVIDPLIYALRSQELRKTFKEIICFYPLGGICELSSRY
Chain of Melanocortin receptor 4 (Mus musculus) (P56450 whole entry): as above
Chain of Melanocortin receptor 5 (Mus musculus) (P41149 whole entry): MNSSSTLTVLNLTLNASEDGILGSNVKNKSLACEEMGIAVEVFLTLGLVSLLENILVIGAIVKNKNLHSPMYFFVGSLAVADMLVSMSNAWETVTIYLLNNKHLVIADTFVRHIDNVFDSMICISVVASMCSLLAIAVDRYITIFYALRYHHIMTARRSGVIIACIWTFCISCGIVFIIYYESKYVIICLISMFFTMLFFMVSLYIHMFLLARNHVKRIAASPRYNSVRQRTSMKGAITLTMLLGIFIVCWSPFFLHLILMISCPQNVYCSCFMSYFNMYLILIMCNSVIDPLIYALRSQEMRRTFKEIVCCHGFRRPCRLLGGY
Chain of Melanocortin receptor 3 (Mus musculus) (P33033 whole entry): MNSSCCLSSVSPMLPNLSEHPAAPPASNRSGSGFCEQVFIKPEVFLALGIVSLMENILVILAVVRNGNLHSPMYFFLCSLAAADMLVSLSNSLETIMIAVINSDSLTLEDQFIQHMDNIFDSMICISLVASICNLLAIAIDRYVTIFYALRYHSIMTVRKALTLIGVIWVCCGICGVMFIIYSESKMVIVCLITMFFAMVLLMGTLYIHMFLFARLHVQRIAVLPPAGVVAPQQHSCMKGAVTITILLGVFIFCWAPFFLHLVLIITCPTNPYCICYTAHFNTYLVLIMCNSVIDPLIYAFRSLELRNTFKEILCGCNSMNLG
T2 sequence (P32245 whole entry): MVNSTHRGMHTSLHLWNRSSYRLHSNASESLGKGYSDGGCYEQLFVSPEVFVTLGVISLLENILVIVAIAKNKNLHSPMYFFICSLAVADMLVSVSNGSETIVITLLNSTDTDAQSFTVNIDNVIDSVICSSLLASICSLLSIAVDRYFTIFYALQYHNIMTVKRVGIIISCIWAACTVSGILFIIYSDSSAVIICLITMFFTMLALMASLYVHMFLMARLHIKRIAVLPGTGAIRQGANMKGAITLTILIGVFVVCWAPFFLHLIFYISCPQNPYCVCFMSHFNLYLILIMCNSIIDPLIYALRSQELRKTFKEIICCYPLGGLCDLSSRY
Chain of Melanocortin receptor 3 (Homo sapiens) (P41968 whole entry): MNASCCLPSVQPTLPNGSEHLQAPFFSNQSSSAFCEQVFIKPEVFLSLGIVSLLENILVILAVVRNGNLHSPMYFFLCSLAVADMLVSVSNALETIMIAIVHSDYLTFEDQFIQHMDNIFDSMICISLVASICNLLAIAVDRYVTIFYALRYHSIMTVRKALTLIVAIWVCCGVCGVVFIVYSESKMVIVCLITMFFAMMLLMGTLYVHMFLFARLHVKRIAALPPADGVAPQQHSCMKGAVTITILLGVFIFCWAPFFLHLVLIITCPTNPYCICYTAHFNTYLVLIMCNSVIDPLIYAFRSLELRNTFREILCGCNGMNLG

CC(=O)N[C@@H](Cc1ccc2ccccc2c1)C(=O)N[C@@H](CCCNC(=N)N)C(=O)N[C@H](Cc1ccc(I)cc1)C(=O)NC(Cc1ccccc1)C(N)=O (stereo in doubt)
Emax [1]: < 20% | inhibition [2]: inactive | inhibition [3]: inactive

CC(=O)NC(Cc1ccccc1)C(=O)N[C@@H](CCCNC(=N)N)C(=O)N[C@H](Cc1ccc(I)cc1)C(=O)NC(Cc1ccccc1)C(N)=O (stereo in doubt)
Emax [1]: < 20% | inhibition [2]: inactive | inhibition [3]: inactive

CC(=O)N[C@@H](Cc1ccc2ccccc2c1)C(=O)N[C@@H](CCCNC(=N)N)C(=O)N[C@H](Cc1ccc(I)cc1)C(=O)N[C@H](Cc1ccc2ccccc2c1)C(N)=O (Ac-[2Nal]R[dPhe(4-I)][d2Nal]-NH2)
Emax [1]: < 20% | inhibition [2]: inactive | inhibition [3]: inactive

CC(=O)N[C@@H](Cc1cnc[nH]1)C(=O)N[C@@H](CCCNC(=N)N)C(=O)N[C@H](Cc1ccc(I)cc1)C(=O)N[C@@H](Cc1ccc(-c2ccccc2)cc1)C(N)=O
Activity [4]: < 20% | inhibition [2]: inactive | inhibition [3]: inactive

CC(=O)N[C@@H](Cc1ccc(-c2ccccc2)cc1)C(=O)N[C@@H](CCCNC(=N)N)C(=O)N[C@H](Cc1ccc(I)cc1)C(=O)N[C@@H](Cc1ccc2ccccc2c1)C(N)=O (Ac-[Bip]R[dPhe(4-I)][2Nal]-NH2)
Emax [1]: < 20% | Activity [5]: < 20% | inhibition [2]: inactive | inhibition [3]: inactive

CC(=O)N[C@@H](Cc1ccc(-c2ccccc2)cc1)C(=O)N[C@@H](CCCNC(=N)N)C(=O)N[C@H](Cc1ccc(I)cc1)C(=O)N[C@@H](Cc1ccc(-c2ccccc2)cc1)C(N)=O (Ac-[Bip]R[dPhe(4-I)][Bip]-NH2)
Activity [6]: < 20% | Activity [4]: < 20% | Activity [5]: < 20% | inhibition [2]: inactive | inhibition [3]: inactive

CC(=O)N[C@@H](Cc1csc2ccccc12)C(=O)N[C@@H](CCCNC(=N)N)C(=O)N[C@H](Cc1ccc(I)cc1)C(=O)NC(Cc1ccccc1)C(N)=O (stereo in doubt)
Emax [1]: < 20% | inhibition [2]: inactive | inhibition [3]: inactive

CC(=O)N[C@H](Cc1ccc2ccccc2c1)C(=O)N[C@@H](CCCNC(=N)N)C(=O)N[C@H](Cc1ccc(I)cc1)C(=O)N[C@@H](Cc1csc2ccccc12)C(N)=O (Ac-[d2Nal]R[dPhe(4-I)][Bta]-NH2)
Activity [6]: < 20%

CC(=O)N[C@@H](Cc1csc2ccccc12)C(=O)N[C@@H](CCCNC(=N)N)C(=O)N[C@H](Cc1ccc(I)cc1)C(=O)N[C@H](Cc1ccc2ccccc2c1)C(N)=O
Activity [7]: 38% | Activity [8]: 34% | Activity [9]: 41% | Activity [10]: 36% | inhibition [2]: inactive | inhibition [3]: inactive

N=C(N)NCCC[C@H](NC(=O)[C@@H](Cc1ccc(I)cc1)NC(=O)[C@@H]1Cc2ccccc2CN1)C(=O)N[C@@H](Cc1c[nH]c2ccccc12)C(N)=O
Emax [11]: > 35% | Ki [12]: 0.79 nM | Kb ([12]; read-out: pA2 (converted)): 0.794 nM | IC50 [13]: 75 nM | Activity [14]: 0.3 nM

CC(=O)N[C@@H](Cc1csc2ccccc12)C(=O)N[C@@H](CCCNC(=N)N)C(=O)N[C@H](Cc1ccc(I)cc1)C(=O)N[C@@H](Cc1ccc2ccccc2c1)C(N)=O
Emax [1]: < 20% | Activity [5]: < 20% | inhibition [2]: inactive | inhibition [3]: inactive

CC(=O)N[C@H](Cc1ccc2ccccc2c1)C(=O)N[C@@H](CCCNC(=N)N)C(=O)N[C@H](Cc1ccc(I)cc1)C(=O)NC(Cc1ccccc1)C(N)=O (stereo in doubt)
Activity [6]: < 20% | Emax [1]: < 20% | Activity [5]: < 20%

CC(=O)N[C@H](Cc1ccc2ccccc2c1)C(=O)N[C@@H](CCCNC(=N)N)C(=O)N[C@H](Cc1ccc(I)cc1)C(=O)N[C@@H](Cc1ccc(-c2ccccc2)cc1)C(N)=O (Ac-[d2Nal]R[dPhe(4-I)][Bip]-NH2)
Activity [4]: < 20%

CC(=O)N[C@@H](Cc1csc2ccccc12)C(=O)N[C@@H](CCCNC(=N)N)C(=O)N[C@H](Cc1ccc(I)cc1)C(=O)N[C@@H](Cc1ccc(-c2ccccc2)cc1)C(N)=O (Ac-[Bta]R[dPhe(4-I)][Bip]-NH2)
Activity [4]: < 20% | inhibition [2]: inactive | inhibition [3]: inactive

CC(=O)N1Cc2ccccc2C[C@H]1C(=O)N[C@@H](CCCNC(=N)N)C(=O)N[C@H](Cc1ccc(I)cc1)C(=O)N[C@@H](Cc1ccc2ccccc2c1)C(N)=O (HELM PEPTIDE1{[ac].[Tic].R.[O=C([C@@H](Cc1ccc(I)cc1)N[*:1])[*:2]].[O=C([C@H](Cc1ccc2ccccc2c1)N[*:1])[*:2]].[am]}$$$$V2.0)
Emax [1]: < 20% | Activity [5]: < 20% | inhibition [3]: inactive

CC(=O)N1Cc2ccccc2C[C@H]1C(=O)N[C@@H](CCCNC(=N)N)C(=O)N[C@H](Cc1ccc(I)cc1)C(=O)NC(Cc1ccccc1)C(N)=O (stereo in doubt)
Emax [1]: < 20% | Activity [5]: < 20% | inhibition [2]: inactive | inhibition [3]: inactive

CC(=O)N[C@@H](Cc1ccc2ccccc2c1)C(=O)N[C@@H](CCCNC(=N)N)C(=O)N[C@H](Cc1ccc(I)cc1)C(=O)N[C@@H](Cc1ccc2ccccc2c1)C(N)=O (Ac-[2Nal]R[dPhe(4-I)][2Nal]-NH2)
Emax [1]: < 20% | Activity [8]: 39% | inhibition [2]: inactive | inhibition [3]: inactive

CC(=O)N[C@@H](Cc1ccc(-c2ccccc2)cc1)C(=O)N[C@@H](CCCNC(=N)N)C(=O)N[C@H](Cc1ccc(I)cc1)C(=O)N[C@H](Cc1ccc2ccccc2c1)C(N)=O (Ac-[Bip]R[dPhe(4-I)][d2Nal]-NH2)
Emax [1]: < 20% | inhibition [2]: inactive | inhibition [3]: inactive

CC(=O)N[C@@H](CCCNC(=N)N)C(=O)N[C@@H](CCCNC(=N)N)C(=O)N[C@H](Cc1ccc(I)cc1)C(=O)N[C@H](Cc1ccc2ccccc2c1)C(N)=O
EC50 [15]: > 100000 nM | Emax [1]: < 20%

CC(=O)N1Cc2ccccc2C[C@H]1C(=O)N[C@@H](CCCNC(=N)N)C(=O)N[C@H](Cc1ccc(I)cc1)C(=O)N[C@@H](Cc1ccc(-c2ccccc2)cc1)C(N)=O (HELM PEPTIDE1{[ac].[Tic].R.[O=C([C@@H](Cc1ccc(I)cc1)N[*:1])[*:2]].[O=C([C@H](Cc1ccc(-c2ccccc2)cc1)N[*:1])[*:2]].[am]}$$$$V2.0)
Emax [1]: < 20% | Activity [5]: < 20% | inhibition [2]: inactive | inhibition [3]: inactive

CC(=O)NC(Cc1ccccc1)C(=O)N[C@@H](CCCNC(=N)N)C(=O)N[C@H](Cc1ccc(I)cc1)C(=O)N[C@@H](Cc1ccc(-c2ccccc2)cc1)C(N)=O (stereo in doubt)
Emax [1]: < 20% | inhibition [2]: inactive | inhibition [3]: inactive
